In the library only some 3.4% were active in any assay of this set; here they are far more common.
VIM-2 inhibitor – blocks Pseudomonas aeruginosa VIM-2 metallo-beta-lactamase; 0.89% of 290,000 active; purified VIM-2, nitrocefin hydrolysis, epi-absorbance fluorescence; inhibition, % at 5.6 µM;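 active = inhibition above the mean of all tested compounds plus 3 SD, cutoff set per screening run, cut at about 7.5% in these data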;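 also: red hydrolysis product quenches plate fluorescence so inhibitors raise well fluorescence; 0% = enzyme with DMSO and 100% = DMSO without enzyme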
MEKK3 PB1 HTS – modulators (inhibitors or enhancers) of MEK5 binding to human MEKK3 PB1 domain; Q99759; AID 1529; bead-based flow cytometry, Alexa488-MEK5 binding to MEKK3; actives lie on both sides; 0 = blocked by unlabeled MEK5, 100 = vehicle; 1.4% of 290,000 active; binding response (% of control), % at 10 µM;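 active = binding response more than 3 SD above or below the average of its plate-row segment, actives on both sides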;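 also: Alexa488 bead fluorescence after subtracting the streptavidin-only scavenger bead signal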
Target sequence (Q99759 whole entry, looked up, the tested form may be a part): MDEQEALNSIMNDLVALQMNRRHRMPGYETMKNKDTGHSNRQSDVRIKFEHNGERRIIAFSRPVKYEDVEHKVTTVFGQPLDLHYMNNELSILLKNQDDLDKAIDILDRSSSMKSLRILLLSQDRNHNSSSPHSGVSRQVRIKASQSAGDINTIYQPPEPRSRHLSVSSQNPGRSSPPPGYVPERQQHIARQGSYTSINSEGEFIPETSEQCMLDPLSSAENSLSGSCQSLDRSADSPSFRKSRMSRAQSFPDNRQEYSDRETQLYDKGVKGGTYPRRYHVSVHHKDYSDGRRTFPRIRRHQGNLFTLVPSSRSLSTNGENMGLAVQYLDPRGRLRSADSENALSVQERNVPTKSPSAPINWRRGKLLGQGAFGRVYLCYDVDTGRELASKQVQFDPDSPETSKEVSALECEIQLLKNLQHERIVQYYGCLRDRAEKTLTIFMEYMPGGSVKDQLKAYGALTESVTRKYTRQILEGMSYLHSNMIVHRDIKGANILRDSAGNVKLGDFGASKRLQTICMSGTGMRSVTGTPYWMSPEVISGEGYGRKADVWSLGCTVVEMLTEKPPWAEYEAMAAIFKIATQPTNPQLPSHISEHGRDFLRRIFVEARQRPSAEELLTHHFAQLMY
IMP-1 inhibitor – inhibitors of Pseudomonas aeruginosa IMP-1 metallo-beta-lactamase | purified IMP-1, nitrocefin hydrolysis, epi-absorbance fluorescence | inhibition, % at 5.6 µM | AID 1556 | 0.45% of 290,000 active;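 active = inhibition above the mean plus 3 SD of all compounds in the same screening run, cut at about 4.5% in these data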;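 also: 0% = IMP-1 with DMSO and 100% = DMSO wells lacking enzyme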
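System: purified IMP-1; amount: IMP-1 0.2 nM before substrate addition; compound: single dose, 5.6 µM; times: 25 °C, 15 min preincubation, 25 min reaction; signal: Epi-absorbance via hydrolysed-nitrocefin quenching of white-plate fluorescence, 480/530 nm, EDTA stop; benchmarks: DMSO with and without IMP-1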
MEKK2 mut-MEK5 – signal of MEK5 binding to mutant human MEKK2 PB1 domain; bead flow cytometry, Alexa488-MEK5 binding to MEKK2 mutant; percent response, % at 10 µM; 0.35% of 290,000 active; AID 1530; in the data active = percent response above about 24%, passing the limit was not always enough
MEKK2wt PB1 HTS – raises or lowers MEK5 binding to wildtype human MEKK2 PB1 domain; Q9Y2U5; bead flow cytometry, Alexa488-MEK5 binding to MEKK2 WT; actives lie on both sides; binding response (% of control), % at 10 µM; 1.1% of 290,000 active; in the data active = binding response below about 67% or above about 130%
MEKK2wt confirm – raises or lowers MEK5 binding to wildtype human MEKK2, retest; shares compounds with MEKK3 PB1 HTS; 2.4% of 5,900 active; bead flow cytometry, Alexa488-MEK5 binding to MEKK2 WT; actives lie on both sides; binding response (% of control), % at 10 µM; in the data active = binding response below about 16% or above about 210%; inactive = in between
MEKK2mut confirm – signal of MEK5 binding to mutant human MEKK2, retest | AID 1893 | shares compounds with MEKK3 PB1 HTS | bead flow cytometry, Alexa488-MEK5 binding to MEKK2 mutant | percent response, % at 10 µM | 2% of 5,900 active; in the data active = percent response mostly above about 71%, no sharp cut-off; inactive = mostly below about 38%;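 also: higher means compound restores mutant binding toward wildtype level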
MEKK3-MEK5 inh – MEKK3-MEK5 PB1 inhibition, single concentration confirmation. shares compounds with MEKK3 PB1 HTS. bead flow cytometry, Alexa488-MEK5 binding to MEKK3; active compounds read low. binding response (% of control), % at 10 µM. 1.8% of 5,900 active;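 active = binding response below 72% of control, or above a set upper limit, though filed actives all read lower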;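 also: 100% = DMSO only wells and 0% = binding blocked by excess unlabeled MEK5; lower values mean stronger disruption of MEK5 binding to MEKK3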
Active calls of the source: *; x = no result given; [ ] = dose if it differs, or a comment.

SMILES	VIM-2 inhibitor	MEKK3 PB1 HTS	IMP-1 inhibitor	MEKK2 mut-MEK5	MEKK2wt PB1 HTS	MEKK2wt confirm	MEKK2mut confirm	MEKK3-MEK5 inh
Cc1cccc(C(=O)OCc2cnc(Cl)s2)c1	-8	15*[inhibitor]	-3	-17	25*[inhibitor]	104	4	101
COc1ccccc1NC(=S)NCc1ccc2c(c1)cc(C)n2C	-1	99	-3	-7	98	x	x	x
CCCCOc1ccc(N2C(=O)CC(NCCc3ccc(S(N)(=O)=O)cc3)C2=O)cc1 (configuration not stated)	-5	122*	-2	5	119	111	7	105
O=C(Nc1ccccc1)C1=C[C@H](C2CC2)C[C@H](OCCCCO)O1	0	101	0	-5	93	x	x	x
Cc1ccc(-n2nc3c(c2NC(=O)/C=C\c2ccc4c(c2)OCO4)CSC3)c(C)c1	-1	72*[inhibitor]	-1	-7	83	98	-3	102
CCc1nnc(NC(=O)c2cccc(S(=O)(=O)N3CCCCC3)c2)s1	-2	101	-2	4	102	x	x	x
COc1ccc(CCNC(=O)CSc2cc(=O)[nH]c(N)n2)cc1OC	-1	105	-1	4	105	x	x	x
COc1cc(OC)c(C2N(c3ccc(Cl)c(Cl)c3)C(=O)C3CCCN32)cc1OC (configuration not stated)	-4	99	-3	1	101	x	x	x
COc1ccc(CC(=O)NC(c2ccccc2)c2ccccc2)cc1S(=O)(=O)N1CCOCC1	-1	103	-3	6	111	x	x	x
CCN(CC)c1ccc(/C=N/Nc2nc3ccccc3[nH]2)c(O)c1	-4	107	-4	31*	129	131	21	103
Cc1cc(C)cc(NC(=S)NCc2ccncc2)c1	-2	102	-3	7	105	x	x	x
Cn1ccnc1SCC(=O)Nc1cccc2ccccc12	0	88	-4	-7	86	x	x	x
CCSc1ncnc2sc(C)c(C)c12	-3	53*[inhibitor]	-2	0	88	102	2	102
CCn1c(C)nc([N+](=O)[O-])c1Sc1ccc(F)cc1	-2	100	-3	1	102	x	x	x
COC(=O)c1cc(S(=O)(=O)NCC2CCN(Cc3ccc(Cl)cc3)CC2)c[nH]1	-5	105	-1	6	116	x	x	x
Cc1cc(NCCOCCO)n2ncc(-c3ccc(Cl)cc3)c2n1	-1	96	-2	1	93	x	x	x
C/C(=N\NC(=O)c1ccccc1)c1ccc(NC(=O)c2cccs2)cc1	-5	100	-2	11	109	x	x	x
O=C(CC(c1cccs1)S(=O)(=O)c1ccccc1)c1ccc(F)cc1 (configuration not stated)	-2	96	0	-3	102	x	x	x
COc1ccc(NC(=S)N/N=C2\CC(C)(C)Oc3ccc(OC)cc32)cc1	-2	130*	-1	1	110	99	-1	104
Cc1cc(Cl)ccc1NC(=S)NCC(C)C	-2	138*	-5	0	111	103	8	103
Cc1cc(Nc2ccc(C)c(Cl)c2)nc(N2CCOCC2)n1	-2	130*	-3	26	123	106	-3	102
O=C(Nn1c(O)c(C=C2N=c3ccccc3=N2)sc1=S)c1ccccc1	-5	65	-5	-39	17*[inhibitor]	52	-23	91
COc1ccc(CCNc2ccc(S(=O)(=O)N3CCCC3)cc2[N+](=O)[O-])cc1	-1	142*	-2	-1	107	103	-2	101
Cc1nc2ccccc2nc1Nc1cccc(Cl)c1	-2	103	-2	3	102	x	x	x
Cc1ccc2oc(=O)c3cc(C(=O)NCCN4CCc5ccccc5C4)sc3c2c1	3	89	-4	-7	90	x	x	x
